Laboratory results published in ChEMBL document CHEMBL4052804, “Design and synthesis of piperazine acetate podophyllotoxin ester derivatives targeting tubulin depolymerization as new anticancer agents” (Bioorg Med Chem Lett, 2017).
The source made the active and inactive calls. The rule behind the calls is not given here.

Legend:
MCF7 [1] = assay: Cell cycle arrest in human MCF7 cells assessed as accumulation at G1 phase at 0.3 uM after 12 hrs by propidium iodide staining based flow cytometric method (reference value: 58.69 to 62.23%); format: functional
MCF7 [2] = assay: Induction of apoptosis in human MCF7 cells assessed as late apoptotic cells at 12 uM after 24 hrs by Annexin-V-FITC/propidium iodide staining based flow cytometric method (reference value: 2 to 3.7%); format: functional
MCF7 [3] = assay: Induction of apoptosis in human MCF7 cells assessed as late apoptotic cells at 4 uM after 24 hrs by Annexin-V-FITC/propidium iodide staining based flow cytometric method (reference value: 2 to 3.7%); format: functional
MCF7 [4] = assay: Down regulation of cyclin B1 expression in human MCF7 cells at 0.5 to 2 uM after 24 hrs by Western blot analysis; format: functional, cell-based
MCF7 [5] = assay: Cell cycle arrest in human MCF7 cells assessed as accumulation at S phase at 0.6 uM after 4 hrs by propidium iodide staining based flow cytometric method (reference value: 29.55 to 32.22%); format: functional
HeLa = assay: Cytotoxicity against human HeLa cells after 24 hrs by MTT assay; format: functional, cell-based
Summary of the method: (§1)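 In vitro antiproliferative screen by MTT assay against human MCF-7 breast, HeLa cervical, A549 lung adenocarcinoma and HepG-2 hepatoma cells. Output is the IC50.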

MCF7 [6] = assay: Cell cycle arrest in human MCF7 cells assessed as accumulation at G1 phase at 0.9 uM after 12 hrs by propidium iodide staining based flow cytometric method (reference value: 58.69 to 62.23%); format: functional
MCF7 [7] = assay: Cell cycle arrest in human MCF7 cells assessed as accumulation at G2/M phase at 0.3 uM after 12 hrs by propidium iodide staining based flow cytometric method (reference value: 5.43 to 13.68%); format: functional
MCF7 [8] = assay: Induction of apoptosis in human MCF7 cells assessed as viable cells at 12 uM after 24 hrs by Annexin-V-FITC/propidium iodide staining based flow cytometric method (reference value: 91.6 to 92.7%); format: functional; conditions: MCF7, 24 h, read-out: Activity
MCF7 [9] = assay: Cell cycle arrest in human MCF7 cells assessed as accumulation at S phase at 0.3 uM after 12 hrs by propidium iodide staining based flow cytometric method (reference value: 27.63 to 32.34%); format: functional
MCF7 [10] = assay: Cytotoxicity against human MCF7 cells after 24 hrs by MTT assay; format: functional, cell-based; conditions: MCF7, 24 h; summary of the method: as §1

**Q.** With `COc1cc([C@@H]2c3cc4c(cc3[C@H](OC(=O)CN3CCN(c5ccc(Cl)c(Cl)c5)CC3)[C@H]3COC(=O)[C@H]23)OCO4)cc(OC)c1OC` as the molecule, how does the Activity (MCF7 [1]) read?
**A.** 38.07%

**Q.** What about the Activity (MCF7 [2]) of the same molecule?
**A.** 20.4%

**Q.** What about the Activity (MCF7 [3]) of the same molecule?
**A.** 10.5%

**Q.** What about the Activity (MCF7 [4]) of the same molecule?
**A.** Active

**Q.** What about the Activity (MCF7 [5]) of the same molecule?
**A.** 23.99%

**Q.** What about the IC50 (HeLa) of the same molecule?
**A.** 5.1 µM

**Q.** What about the Activity (MCF7 [6]) of the same molecule?
**A.** 8.32%

**Q.** And the Activity (MCF7 [7])?
**A.** 37.72%

**Q.** What about the viability at 12 µM (MCF7 [8]) of the same molecule?
**A.** 55.2%

**Q.** What about the Activity (MCF7 [9]) of the same molecule?
**A.** 24.21%

**Q.** And the IC50 (MCF7 [10])?
**A.** 2.78 µM
